From the array DNA melting data of Ke et al. (doi:10.1101/2024.01.08.574731)

What was measured:
[1] = folding enthalpy; higher = less favourable; fluorescence melt of hairpins on a sequencing array, two-state fit; conditions: sodium 0.088 M
Outline: (§1)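 To match UV melts, fitted temperatures were raised by 9.35 °C. These fits were bootstrapped two-state models that gave melting temperature and folding enthalpy, combined by inverse variance over four replicates. The input was normalised Cy3 fluorescence of library hairpins with annealed Cy3 and quencher oligos on a sequenced MiSeq flow cell, imaged in 50 mM Na-HEPES pH 8.0, 25 mM NaCl in 2.5 °C steps up to 60 °C.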

[2] = melting temperature; fluorescence melt of hairpins on a sequencing array, two-state fit, raised by 9.35 °C to match UV melts; conditions: sodium 0.088 M
Outline: as §1

| Sequence | folding enthalpy [1] | Tm [2] |
| --- | --- | --- |
| GGCCCTGGAAACAAGGCC ((((.((....)).)))) | -36.7 kcal/mol | 48.3 °C |
| CGGTCGGAAACGAGCCCG ((((((....)))..))) | -14 kcal/mol | 37.5 °C |
| GCGGAGCGAAAGCTCGC (((.(((....)))))) | -17.6 kcal/mol | 67.4 °C |
| CGTCCGGAAACGGACACG ((((((....)))..))) | -8.11 kcal/mol | 42.9 °C |
| GATCCGTCCCGGATC ((((((...)))))) | -39.4 kcal/mol | 61 °C |
| GACGGCCGAAAGGCTGTC (((.(((....))).))) | -28.1 kcal/mol | 68.8 °C |
| GACAGCGAAAGCTACGTC ((((((....)))..))) | -13.8 kcal/mol | 39.8 °C |
| GTGTACGCGAAAGCGCAC (((..(((....)))))) | -16.7 kcal/mol | 48.9 °C |
| GATCCAATTTTGGATC ((((((....)))))) | -40.2 kcal/mol | 54 °C |
| GGACTCCGAAAGGAATCC (((.(((....))).))) | -30.5 kcal/mol | 47.3 °C |
| GCCCTCGAAAGAGTGGC ((((((....))).))) | -31.9 kcal/mol | 58.5 °C |
| GCGGTCCCGAAAGGGCGC (((..(((....)))))) | -18.5 kcal/mol | 60.1 °C |
| GCCCTGCGAAAGCAGGC (((.(((....)))))) | -8.08 kcal/mol | 65.1 °C |
| GATATAGCGAAAGCTATC (((..(((....)))))) | -10.1 kcal/mol | 33.9 °C |
| GATCACGCAGGTGATC ((((((....)))))) | -39.6 kcal/mol | 64.2 °C |
| GATCCCATCCGGGATC ((((((....)))))) | -36.8 kcal/mol | 64.2 °C |
| GATCCCCCCCGGGATC ((((((....)))))) | -38.5 kcal/mol | 57.2 °C |
| GTGACTCCGAAAGGACAC (((..(((....)))))) | -9.23 kcal/mol | 35.4 °C |
| GTGTCAGGAAACTAACAC ((((.((....)).)))) | -20.3 kcal/mol | 33.5 °C |

| Sequence | folding enthalpy [1] | Tm [2] |
| --- | --- | --- |
| GCTTGGCGAAAGCGGAGC (((..((....))..))) | -16.8 kcal/mol | 48.6 °C |
| GATCTCGCGCGAGATC ((((((....)))))) | -48.4 kcal/mol | 62.5 °C |
| GATCCTTTTTAGGATC ((((((....)))))) | -34.7 kcal/mol | 53.9 °C |
| GCGAGAGCTCGC ((((....)))) | -12.8 kcal/mol | 52.5 °C |
| GAGACCGGAAACGATCTC ((((.((....)).)))) | -31.9 kcal/mol | 42 °C |
| GAATTACGAAAGTAGTTC (((.(((....))).))) | -31.5 kcal/mol | 42.6 °C |
| GGCTAGGGAAACCCAGCC ((((.((....)).)))) | -39.4 kcal/mol | 52.1 °C |
| GTCCCGGGAAACCAGGAC ((((.((....)).)))) | -22.7 kcal/mol | 46 °C |
| GATCAGCCTTCTGATC ((((((....)))))) | -37.9 kcal/mol | 48.5 °C |
| GAACACGCGAAAGCGTTC (((..(((....)))))) | -8.07 kcal/mol | 27.9 °C |
| GGATTAGGAAACTAATCC (((((((....))))))) | -40.5 kcal/mol | 55 °C |
| GTGATCCGAAAGGACCAC (((.(((....))).))) | -34.6 kcal/mol | 51.8 °C |
| GGCTGAGGAAACTCAGTC (.(((((....))))).) | -41.6 kcal/mol | 51.3 °C |
| GCGCCGCGAAAGCGCCGC (((.(((....))).))) | -22.4 kcal/mol | 65.2 °C |
| GTTGAAGGAAACTTCAGC (.(((((....))))).) | -23 kcal/mol | 41.4 °C |
| GCATAGCGAAAGCTTGC (((.(((....)))))) | -22.5 kcal/mol | 54.3 °C |
| GAAAGCGAAAGCTTATTC ((((((....)))..))) | -10.9 kcal/mol | 32.7 °C |
| GGGTCTCGAAAGAGTCCC (((.(((....))).))) | -36.9 kcal/mol | 53.8 °C |
| CTTGGGAAACCAAG (((((....))))) | -22.4 kcal/mol | 45.9 °C |
